In ChEMBL document CHEMBL4819034, “Tricyclic-Carbocyclic RORγt Inverse Agonists-Discovery of BMS-986313” (J Med Chem, 2021):

Assays:
[1] = Cmax in dog at 2 mg/kg, po; assay type: ADME, organism-based, Canis lupus familiaris; parameters: route oral, dose 2 mg/kg; settings: in vivo
In short: (§1)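 Single-dose PK, IV and PO. Doses: mouse and rat 2 mg/kg IV / 4 mg/kg PO; dog and cyno 1 mg/kg IV, with 1 or 2 mg/kg PO.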

[2] = Volume of distribution at steady state in rat at 2 mg/kg, iv; assay type: ADME, organism-based; settings: in vivo, read-out: Vdss
In short: (§2)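 Single intravenous dose: mouse and rat 2 mg/kg, dog and cynomolgus 1 mg/kg. Steady-state volume of distribution was derived from the IV arm. Values are means from three or more animals.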

Mus musculus [3] = assay: Protection against recombinant human IL23-induced acanthosis C57BL/6 mouse model assessed as inhibition of ear thickening at 3 mg/kg, po BID for 10 days and measured every other day relative to control; assay type: functional; settings: C57BL/6, po, 240 h, time 10 day
In short: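 IL-23 ear-injection acanthosis model in C57BL/6 mice with BID oral dosing. Ear thickness % change was recorded every other day, before each next injection, from a day 0 baseline. Inhibition of ear thickening was calculated against the placebo arm from the area under the curve over the study duration.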

[4] = biological target: T1, Oxysterols receptor LXR-beta (Homo sapiens, UniProt P55055); assay: Inverse agonist activity at LXRbeta (unknown origin)
T1 sequence (P55055 whole entry): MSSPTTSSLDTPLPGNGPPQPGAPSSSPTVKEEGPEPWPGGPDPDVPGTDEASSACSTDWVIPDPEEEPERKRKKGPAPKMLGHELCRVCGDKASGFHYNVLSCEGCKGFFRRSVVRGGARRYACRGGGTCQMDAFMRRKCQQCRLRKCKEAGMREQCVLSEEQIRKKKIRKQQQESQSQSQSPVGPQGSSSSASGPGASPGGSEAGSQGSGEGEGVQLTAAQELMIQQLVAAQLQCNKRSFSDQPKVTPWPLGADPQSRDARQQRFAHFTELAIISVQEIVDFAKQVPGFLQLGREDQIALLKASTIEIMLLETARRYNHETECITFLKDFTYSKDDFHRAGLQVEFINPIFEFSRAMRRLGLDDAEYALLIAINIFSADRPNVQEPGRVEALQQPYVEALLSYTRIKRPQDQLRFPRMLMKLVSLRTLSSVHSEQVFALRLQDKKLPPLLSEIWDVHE

Mus musculus [5] = assay: Protection against imiquimod-induced C57BL/6 mouse model of psoriasis assessed as change in skin thickness at 5 mg/kg, po BID for 7 days and measured every day for 8 days relative to control; assay type: functional; settings: time 7 day
[6] = Half life in rat liver microsomes; assay type: ADME, Microsome
In short: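 Liver microsome half-life (min) measured in human, mouse, rat, dog and cyno liver microsomes.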

Mus musculus [7] = assay: Protection against recombinant human IL23-induced acanthosis C57BL/6 mouse model assessed as reduction in IL-17F mRNA levels at 3 mg/kg, po BID BID for 10 days by qRT-PCR analysis relative to control; assay type: functional; parameters: scale not given: the % may be the effect or the level left; settings: time 10 day
In short: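 In the IL-23 ear-injection model in C57BL/6 mice with BID oral dosing, ear tissue was collected from all animals at study end on day 10. IL-17A and IL-17F mRNA expression was quantified by qPCR and compared with the placebo arm.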

Cytochrome P450 1A2 = biological target: T2, Cytochrome P450 1A2 (Homo sapiens, UniProt P05177); assay: Inhibition of CYP1A2 (unknown origin); assay type: ADME
T2 sequence (P05177 whole entry): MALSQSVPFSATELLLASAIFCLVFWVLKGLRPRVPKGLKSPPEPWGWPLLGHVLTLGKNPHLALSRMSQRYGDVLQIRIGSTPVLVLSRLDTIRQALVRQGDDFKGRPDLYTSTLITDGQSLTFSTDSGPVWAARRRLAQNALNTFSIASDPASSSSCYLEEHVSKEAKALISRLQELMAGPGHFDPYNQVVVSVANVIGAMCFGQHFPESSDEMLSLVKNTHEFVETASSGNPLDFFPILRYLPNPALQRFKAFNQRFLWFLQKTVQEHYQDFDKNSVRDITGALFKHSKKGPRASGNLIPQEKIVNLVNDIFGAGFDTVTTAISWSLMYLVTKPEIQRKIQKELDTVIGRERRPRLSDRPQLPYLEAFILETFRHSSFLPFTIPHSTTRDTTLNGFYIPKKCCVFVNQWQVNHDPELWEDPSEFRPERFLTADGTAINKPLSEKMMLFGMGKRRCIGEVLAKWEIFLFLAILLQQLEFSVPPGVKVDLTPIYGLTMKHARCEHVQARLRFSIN

Mus musculus [8] = assay: Protection against imiquimod-induced C57BL/6 mouse model of psoriasis assessed as inhibition of skin thickening at 20 mg/kg, po BID for 7 days and measured every day for 8 days relative to control; assay type: functional; settings: C57BL/6, po, 168 h, time 7 day
[9] = Volume of distribution at steady state in mouse at 2 mg/kg, iv; assay type: ADME, organism-based; settings: in vivo, read-out: Vdss; in short: as §2
[10] = biological target: T3, Nuclear receptor ROR-gamma (Mus musculus, UniProt P51450); assay: Inverse agonist activity at RORgammat in mouse Th17 cells assessed as inhibition of CD3/CD28/IL-1/IL-23-induced IL-17A production measured after 24 hrs by AlphaLISA assay; assay type: cell-based
T3 sequence (P51450 whole entry): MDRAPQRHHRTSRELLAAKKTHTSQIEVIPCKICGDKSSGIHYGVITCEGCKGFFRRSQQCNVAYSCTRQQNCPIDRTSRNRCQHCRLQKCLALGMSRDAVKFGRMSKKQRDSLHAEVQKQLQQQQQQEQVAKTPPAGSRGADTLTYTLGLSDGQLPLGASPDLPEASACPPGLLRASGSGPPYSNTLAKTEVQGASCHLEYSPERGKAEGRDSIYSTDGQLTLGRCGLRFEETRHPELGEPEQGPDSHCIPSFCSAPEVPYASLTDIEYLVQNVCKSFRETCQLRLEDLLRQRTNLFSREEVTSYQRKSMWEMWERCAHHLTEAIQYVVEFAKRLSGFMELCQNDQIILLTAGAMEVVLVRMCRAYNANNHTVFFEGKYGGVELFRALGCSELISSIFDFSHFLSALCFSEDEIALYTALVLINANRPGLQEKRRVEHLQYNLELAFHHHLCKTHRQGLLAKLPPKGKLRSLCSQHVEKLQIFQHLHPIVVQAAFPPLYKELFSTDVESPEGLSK

[11] = biological target: T4, Nuclear receptor subfamily 1 group I member 2 (Homo sapiens, UniProt O75469); assay: Inverse agonist activity at PXR (unknown origin)
T4 sequence (O75469 whole entry): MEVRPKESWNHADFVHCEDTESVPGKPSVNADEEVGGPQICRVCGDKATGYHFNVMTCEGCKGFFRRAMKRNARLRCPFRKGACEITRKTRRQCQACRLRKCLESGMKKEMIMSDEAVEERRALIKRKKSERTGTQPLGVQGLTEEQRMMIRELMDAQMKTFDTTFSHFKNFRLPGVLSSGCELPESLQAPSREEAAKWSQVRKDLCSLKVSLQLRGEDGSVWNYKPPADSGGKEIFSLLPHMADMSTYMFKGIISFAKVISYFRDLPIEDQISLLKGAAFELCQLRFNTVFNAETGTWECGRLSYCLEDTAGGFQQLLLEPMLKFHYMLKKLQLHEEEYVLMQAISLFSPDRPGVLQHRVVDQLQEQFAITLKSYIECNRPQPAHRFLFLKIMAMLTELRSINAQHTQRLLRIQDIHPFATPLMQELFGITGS

[12] = Oral bioavailability in dog at 2 mg/kg; assay type: ADME, organism-based, Canis lupus familiaris; settings: in vivo; in short: as §1

CC(C)(O)C(=O)N[C@@H]1CC[C@@]2(S(=O)(=O)c3ccc(F)cc3)c3ccc(C(F)(C(F)(F)F)C(F)(F)F)cc3CC[C@@H]12
Cmax [1]: 1.3 µM
Vd [2]: 2.9 L/kg
inhibition in vivo at 3 mg/kg (Mus musculus [3]): 42.3%
EC50 [4]: > 5 µM
Activity (Mus musculus [5]): 67.2%
half-life [6]: 2 h
Activity (Mus musculus [7]): 13.7%
IC50 (Cytochrome P450 1A2): 20 µM
inhibition in vivo at 20 mg/kg (Mus musculus [8]): 57.7%
Vd [9]: 3 L/kg
EC50 [10]: 0.0027 µM
EC50 [11]: > 5 µM
bioavailability [12]: 83%
